Hsp90 block – displaces geldanamycin probe from tumor Hsp90. P07900. NCI-N417 lysate Hsp90, Cy3B-geldanamycin FP displacement. inhibition, % at 30 µM. 0.35% of 64,000 active. AID 429;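 active = inhibition above 50%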;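 note: 0% = tracer plus lysate wells and 100% = tracer alone without lysate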
Cdc25B block – human M-phase inducer phosphatase 2 inhibition; recombinant Cdc25B, OMFP fluorescence Ex485/Em525; inhibition, %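 (compounds tested at 10 µM final in the well)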; 0.1% of 65,000 active; in the data active = inhibition above about 50%
tolC growth inh – E. coli tolC mutant growth inhibition | E. coli BW25113 tolC mutant growth, OD615 | growth inhibition, % at 10 µM (by protocol) | 2.2% of 65,000 active | AID 573;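 active = growth inhibition at or above a cutoff equal to the mean over every tested compound plus 3 SD, cut at about 60% in these data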;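 note: growth measured after 20 h incubation at 37 °C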
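Doses: one dose of 10 µM final / Material: E. coli BW25113 ΔtolC::kan, tolC deletion mutant strain / Buffer or medium: LB with kanamycin 50 µg/mL / Evaluation: percent growth inhibition / Detection: optical density read at 615 nm / Incubation: 37 °C, 20 h exposure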
BAP1 inh – human BAP1 deubiquitinase inhibition | AID 436 | Q92560 | 0.48% of 72,000 active | recombinant BAP1, Ub-AMC hydrolysis fluorescence kinetic; hits give low values | calls only at 20 µM;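 active = activity remaining at or below 50% of control, provided the compound also passes the data quality filters; inactive = the rest, including low values that fail the filters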;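 note: 100% = DMSO wells rate and 0% = substrate alone blank rate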
MKP-1 inh – human dual specificity phosphatase 1 inhibition. 0.15% of 65,000 active. inhibition, %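 (compounds tested at a single concentration somewhere between 10 and 100 µM)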. recombinant MKP-1, OMFP hydrolysis fluorescence;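 active = inhibition above about 50%, limit read from the data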;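 note: 0% = DMSO max control wells and 100% = wells with enzyme stopped by NaOH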
Ec RNAP inh – inhibitors of Escherichia coli RNA polymerase; inhibition, %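 (tested at 10 µM)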; AID 559; E. coli RNA polymerase, fluorescence transcription assay; 0.2% of 62,000 active; in the data active = inhibition above about 20%;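 note: 0% = enzyme without compound and 100% = no enzyme blank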
* hit, by the source's call; i = inactive; · = not tested or not shown. In the library only some 2.9% were active in any assay of this set; here they are far more common.

SMILES	Hsp90 block	Cdc25B block	tolC growth inh	BAP1 inh	MKP-1 inh	Ec RNAP inh
COc1ccc(S(=O)(=O)Nc2ccccc2C(=O)NCc2ccco2)cc1Br	-21	8	83*	i	1	7
CCC1CCCCN1C(=O)c1cc(-c2ccc(Cl)c(Cl)c2)on1 (stereo not drawn)	-2	-14	100*	i	27	5
COc1ccc(C2(c3ccc(OC)cc3OC)C=Cc3c(ccc4ccccc34)O2)c(OC)c1	·	·	·	i	·	·
Cn1c(CSc2nnc(SCc3ccccc3)s2)nc2ccccc21	0	74*	84*	i	24	1
NC(C(=O)O)C(O)c1cccc([N+](=O)[O-])c1 (stereo not drawn)	·	·	·	i	·	·
O=S(=O)(NC1CCCC1)c1ccc(S(=O)(=O)N(Cc2cccs2)CC2CCCO2)cc1 (stereo not drawn)	-1	-11	64*	i	-25	11
CC1(C)CC2CC(C)(CN2C(=O)c2cc(-c3ccccc3O)on2)C1 (stereo not drawn)	-5	-5	95*	i	-6	2
CCCCN1C(=O)C2ON(c3ccccc3C)C(c3ccco3)C2C1=O (stereo not drawn)	-1	-11	61*	i	7	-3
CC1CN(c2nc3c(c(=O)n(Cc4ccc(Cl)c(Cl)c4)c(=O)n3C)n2C)CC(C)O1 (stereo not drawn)	0	0	87*	i	12	7
c1ccc(CCNc2c3c(nc4ccccc24)CCC3)cc1	·	·	·	i	·	·
CCOC(=O)c1c(N)sc(C(=O)Nc2cccc(C(F)(F)F)c2)c1C	·	·	·	i	·	·
Cn1c(=O)n(C/C=C/c2ccccc2)c(=O)c2c1nc1n2CCCN1Cc1ccccc1	1	5	24	i	22	12
COc1ccc2c3c(cccc13)NN=C2C	86*	-5	0	i	12	13
CC(=O)OCCn1ccc(=O)[nH]c1=O	·	·	·	i	·	·
CCN(Cc1ccccc1)C(=O)CCc1nc(-c2ccc(C)cc2)no1	-2	-10	88*	i	3	2
O=C(c1ccc(COc2ccc3c(c2)CCC3)o1)N1CCN(c2ccccc2)CC1	-19	-31	67*	·	13	·
Cc1ccc(S(=O)(=O)Cn2nnnc2CN2CCCC3(CCCCC3)C2)cc1	0	-10	76*	i	15	6
Cc1cc(OCCN2CCOCC2)nc2ccccc12	-5	-2	2	i	-21	30*
Cc1noc(C)c1S(=O)(=O)N(CCc1ccccc1)Cc1ccccc1	0	-23	63*	i	-22	0
Cc1cccc(N2CCN(C(=O)c3ccc(N4CCCC4=O)cc3)CC2)c1C	-2	-11	15	i	26	4
COc1ccccc1-c1nnc(SC/C(O)=C(\C#N)c2nc3ccccc3[nH]2)n1C1CCCCC1	-4	26	71*	i	38	15
CC(C)(C)n1nnnc1C(c1cccnc1)N1CCN(C(=O)c2ccco2)CC1 (stereo not drawn)	1	-4	2	i	7	8
O=C(Nc1ccccc1Cl)c1c(Br)sc2c1CCCC2	·	·	·	i	·	·
O=C(Nc1ccccc1)OCC1CCCN2CCCCC12 (stereo not drawn)	·	0	-8	·	5	4
O=C(c1ccc(Cl)c(Cl)c1)N(Cc1ccco1)c1ccc(O)cc1	-1	-5	100*	i	-7	6
SMILES	Hsp90 block	Cdc25B block	tolC growth inh	BAP1 inh	MKP-1 inh	Ec RNAP inh
Nc1nonc1N1CCCCC1	72*	3	-2	i	-17	8
O=C(OCC#CCSc1nnc(-c2ccc(Br)cc2)o1)c1ccco1	-7	-11	45	i	6	43*
COc1ccc(C(=O)Nn2cc3c(c2-c2ccccc2)c(=O)n(C)c(=O)n3C)cc1	0	-11	-4	i	22	3
CCOC(=O)c1ccc(N2C(=O)CC(SCC(=O)Nc3ccc4ccccc4c3)C2=O)cc1 (stereo not drawn)	·	·	·	i	·	·
Cc1ccc(NC(=O)c2cc3ccc(O)cc3oc2=N)cc1	·	·	·	i	·	·
CC(C)(C)c1csc(NC(=O)c2ccc(Cl)s2)n1	-15	1	100*	·	5	·
N#Cc1nc(COc2ccccc2F)oc1NCCc1ccccc1	-2	-4	100*	i	-5	2
COc1cc(C(=O)N2N=C(c3ccccc3)CC2c2ccccc2[N+](=O)[O-])cc(OC)c1OC (stereo not drawn)	·	·	·	i	·	·

Screening data deposited in PubChem BioAssay by several laboratories.
